Bioassay records as filed in PubChem.
VIM-2 inh = inhibitors of Pseudomonas aeruginosa VIM-2 metallo-beta-lactamase. purified VIM-2, nitrocefin hydrolysis, epi-absorbance fluorescence. inhibition, % at 5.6 µM. actives 0.89% (n = 290,000). AID 1527;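 active = inhibition above the mean of all tested compounds plus 3 SD, cutoff set per screening run, cut at about 7.5% in these data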;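 note: red hydrolysis product quenches plate fluorescence so inhibitors raise well fluorescence; 0% = enzyme with DMSO and 100% = DMSO without enzyme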
PfM18AAP inh = PfM18AAP enzyme inhibition | recombinant PfM18AAP, H-Glu-NHMec fluorogenic cleavage | inhibition, % at 7.35 µM | actives 1.2% (n = 290,000) | AID 1822;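 active = inhibition above the campaign mean inhibition over all tested compounds plus 3 SD, cut at about 28% in these data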;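 note: 0% = plate median of test compound wells and 100% = 2 mM ZnCl2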
IMP-1 inh = blocks Pseudomonas aeruginosa IMP-1 metallo-beta-lactamase; purified IMP-1, nitrocefin hydrolysis, epi-absorbance fluorescence; inhibition, % at 5.6 µM; actives 0.45% (n = 290,000); AID 1556;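 active = inhibition above the mean plus 3 SD of all compounds in the same screening run, cut at about 4.5% in these data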;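 note: 0% = IMP-1 with DMSO and 100% = DMSO wells lacking enzyme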
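System: Purified IMP-1 | Read-out basis: Percent enzyme inhibition | Controls: IMP-1 with DMSO as 0%, enzyme-free DMSO as 100% | Replicates: One well per compound | Doses: 5.6 µM nominal single concentration | Detection: Epi-absorbance fluorescence, 480 nm excitation, 530 nm emission | Incubation: 25 °C, 15 min preincubation, 25 min reaction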
HGIII-sPLA2 inh = Blocks human group III sPLA2 activity. Q9NZ20. QFRET BODIPY PC-A2 liposome hydrolysis, fluorescence. inhibition, % at 12.2 µM. actives 0.56% (n = 370,000). AID 743126;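 active = inhibition above mean plus 3 SD of compounds lying within the high and low control bounds, cut at about 19% in these data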;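 note: 0% = median of test compound wells and 100% = no enzyme DMSO wells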
Target sequence (Q9NZ20 whole entry, looked up): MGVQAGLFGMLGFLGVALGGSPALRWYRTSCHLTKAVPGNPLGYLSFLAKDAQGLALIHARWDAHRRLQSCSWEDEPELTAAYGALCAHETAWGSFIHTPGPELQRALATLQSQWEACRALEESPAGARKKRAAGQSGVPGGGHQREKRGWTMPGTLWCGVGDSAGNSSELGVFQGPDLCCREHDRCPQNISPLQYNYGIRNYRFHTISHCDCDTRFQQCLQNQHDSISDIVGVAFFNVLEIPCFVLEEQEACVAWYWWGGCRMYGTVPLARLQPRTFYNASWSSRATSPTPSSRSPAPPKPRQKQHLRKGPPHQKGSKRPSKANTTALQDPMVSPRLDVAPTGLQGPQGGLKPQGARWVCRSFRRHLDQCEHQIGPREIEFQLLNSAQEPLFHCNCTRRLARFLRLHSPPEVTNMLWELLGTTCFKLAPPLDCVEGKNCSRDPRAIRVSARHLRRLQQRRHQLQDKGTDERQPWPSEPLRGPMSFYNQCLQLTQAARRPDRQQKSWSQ
sPLA2 confirm = human GIII-sPLA2 inhibition, confirmation; shares compounds with HGIII-sPLA2 inh; recombinant hGIII-sPLA2, BODIPY PC-A2 QFRET fluorescence; inhibition, % at 12.2 µM; actives 34% (n = 2,000); AID 743280;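 active = mean inhibition across triplicates above the hit cutoff set in the earlier primary screen, cut at about 19% in these data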;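 note: 0% = enzyme with DMSO and 100% = DMSO wells lacking enzyme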
BODIPY interf = 535nm fluorescence interference, HGIII-sPLA2 counter-screen; BODIPY FL product fluorescence interference, QFRET; inhibition, % at 12.2 µM; shares compounds with HGIII-sPLA2 inh; actives 8.5% (n = 2,000); AID 743282;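 active = average inhibition above the solvent-only control mean plus 3 SD, cut at about 6% in these data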;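 note: 0% = DMSO with substrate plus product and 100% = DMSO with substrate alone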
BODIPY interf DR = counter-screen for HGIII-sPLA2 inhibitors: 535nm fluorescence interference, dose response. shares compounds with HGIII-sPLA2 inh. BODIPY FL product fluorescence interference, cell-free. IC50, µM. 240 tested, under 10 active;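 active = IC50 at or below 10 µM; inactive = IC50 above 10 µM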
Numbers without * were called inactive; . = no result given. The list is not random: actives were taken first. Their share in the collection is about 2.4%.

SMILES | VIM-2 inh | PfM18AAP inh | IMP-1 inh | HGIII-sPLA2 inh | sPLA2 confirm | BODIPY interf | others
S=c1nn[nH]c2ccccc12 | . | . | . | 23.1* | 10.3 | -0.7
COc1cc(C=C2CN(C)C(=O)C2=O)ccc1O | . | . | . | 8.9 | . | .
COc1cc2c(cc1OC)CN(C(=O)CCOc1ccccc1C)CC2 | 0.3 | -14.7 | -1.2 | 2.2 | . | .
COc1ccc2c(c1)CN1CN(Cc3ccccc3)S(=O)(=O)CC21 (centres undefined) | . | . | . | 5.3 | . | .
Cc1ccc(/C=N/n2c(C3CCCCC3)n[nH]c2=S)s1 | -5.3 | 6.0 | -3.4 | 22.0* | 15.9 | 1.9
Cc1ccc(S(=O)(=O)N2CCN(CC(=O)N/N=C/c3ccc(C)o3)CC2)cc1 | -2.7 | 0.5 | -3.7 | -3.5 | . | .
CCC(=O)N1CCc2cc(Br)c(S(=O)(=O)N3CCC(C(=O)NC(C)(C)C)CC3)cc21 | . | . | . | 3.1 | . | .
CC(NC(=S)NC1CCCCC1)C(c1cccs1)N1CCOCC1 (centres undefined) | -2.3 | -9.3 | -2.0 | 24.3* | 18.9 | -3.5
Cc1cnc(NC(=O)CSc2nnc(C)n2N)s1 | -3.8 | 0.8 | -0.8 | 21.8* | -1.3 | -5.2
COc1ccc(S(=O)(=O)Nc2cc3c(C(C)=O)c(C)oc3c3ccccc23)cc1 | -3.2 | -11.7 | -0.9 | -29.8 | . | .
CCCCCCN1CCN(C2CN(Cc3cn(CCCC(=O)OC)nn3)S(=O)(=O)C2)CC1 (centres undefined) | . | . | . | 20.6* | -3.2 | -5.8
O=c1c2cc([N+](=O)[O-])cc([N+](=O)[O-])c2[nH]n1-c1ccccc1 | -2.9 | -4.2 | -5.1 | 20.9* | 26.8* | 5.0
CN(C)S(=O)(=O)c1cccc(-c2csc(N/N=C/c3ccco3)n2)c1 | -1.4 | 14.2 | -1.1 | 1.4 | . | .
CC(=O)OC12CCCN(C1)/C(=C/c1ccc(Cl)cc1)C2 (centres undefined) | . | . | . | 19.0 | . | .
CC(C)CCNC(=O)c1ccc(Cn2c(=S)[nH]c3ccccc3c2=O)cc1 | -2.7 | -3.8 | -3.8 | 21.4* | 19.8* | -11.2
Cc1ccc(-c2c3c(nc4sc(C(N)=O)c(N)c24)CCCC3)o1 | 0.6 | 5.4 | -0.3 | 14.7 | . | .
Cc1ccccc1CN1CCCCC(NC(=O)c2ccc(N(C)C)cc2)C1=O (centres undefined) | . | . | . | 2.6 | . | .
CCOC(=O)CC[C@H]1CC[C@]2(CCCN(Cc3ccccc3)C2)O1 | . | . | . | 6.6 | . | .
COc1ccc(C(=O)NNC(=S)NC(=O)c2cccs2)cc1 | -5.8 | 13.4 | -4.4 | 21.0* | 40.0* | 1.6 | BODIPY interf DR=>122
CNC(=O)CCN(Cc1ccco1)S(=O)(=O)c1ccc(OC)c(OC)c1 | -0.6 | 1.7 | -2.5 | 23.4* | 0.1 | -7.3
O=C1CSc2ccc(C(=O)N3CCCC(C(=O)N4CCN(c5ccc(F)cc5)CC4)C3)cc2N1 (centres undefined) | . | . | . | 0.9 | . | .
Cc1cccc(Nc2nc(-c3ccc(F)c(C)c3)cs2)n1 | 0.1 | -9.0 | -0.6 | -6.0 | . | .
COC(=O)c1ccccc1NC(=O)c1ccccc1OC | -0.3 | 1.4 | -3.4 | -8.1 | . | .
Nc1ccc(Oc2cc(N)cc(Oc3ccccc3)c2)cc1 | -1.9 | -0.1 | -1.9 | 23.1* | 10.3 | -2.4
Cc1[nH]c2ccccc2c1/C=N/NC(N)=S | -3.6 | 11.0 | -1.4 | 20.9* | 16.6 | 0.5
SMILES | VIM-2 inh | PfM18AAP inh | IMP-1 inh | HGIII-sPLA2 inh | sPLA2 confirm | BODIPY interf | others
CNCc1ccccc1Sc1cc(O)ccc1O | 1.1 | 13.8 | 2.9 | 19.7* | 37.6* | -6.1 | BODIPY interf DR=>122
Cc1cccc(NC(=O)C2CCCN(c3nnc(-n4cccc4)s3)C2)c1C (centres undefined) | . | . | . | 12.8 | . | .
CCNc1nc(NCC)nc(OCCOC(=O)Nc2ccccc2)n1 | -1.3 | -0.7 | -1.7 | 19.4* | -5.2 | -5.9
Cc1cc(SCNC(=O)c2ccccc2)nc(C(C)C)n1 | -4.6 | -3.2 | -3.6 | -4.0 | . | .
Cc1ccc(Nc2nnc(SCC(=O)Nc3ncc(S(=O)(=O)c4ccc([N+](=O)[O-])cc4)s3)s2)cc1 | -0.4 | -0.5 | -2.5 | 19.6* | -29.6 | 4.1
O=S(=O)(c1cccc(C(F)(F)F)c1)N1CCN(C(=S)NC2CC2)CC1 | -0.2 | -10.9 | -1.7 | 21.8* | 17.4 | -3.6
Cn1c2ccccc2c(=O)c2c(=O)n(C3CCCCC3)c(-c3ccco3)nc21 | 1.6 | 4.9 | 0.1 | 27.9* | 12.2 | -42.3
COc1ccc2c(c1)C(=O)C(=O)N2CC1COc2ccccc2O1 (centres undefined) | -2.4 | 9.9 | -0.8 | 19.8* | 25.3* | 0.5
Cc1ccc(C(=O)NNC(=S)NC(=O)c2ccco2)cc1 | -4.6 | 7.1 | -4.5 | 21.8* | 32.4* | -7.1 | BODIPY interf DR=>122
CCOC(=S)SCC(=O)Nc1ncc(C)s1 | 0.7 | 9.4 | -0.4 | 20.2* | -6.7 | -6.7
CCSC1=NC(=O)/C(=C2/C=Cc3ccccc3N2CC)S1 | -3.9 | 3.5 | -6.8 | 20.6* | 46.3* | 9.6*
CSc1nc2nccc(-c3ccc(-c4ccccc4)cc3)n2n1 | -1.9 | -4.6 | -3.1 | -0.1 | . | .
S=C(NCc1ccc(Cl)cc1)Nc1ccc(Cl)cc1Cl | -2.5 | 3.5 | -4.2 | 0.9 | . | .
CC(C)N1CCCCC(NC(=O)c2ccc(F)c(F)c2)C1=O (centres undefined) | . | . | . | 6.4 | . | .
O=S1(=O)c2c(NCc3ccco3)cccc2Oc2ccccc2CN1Cc1cn(Cc2ccc(F)cc2)nn1 | . | . | . | -7.6 | . | .
CC(C)CN(C(=O)COC(=O)CCc1nc2ccccc2s1)c1c(N)n(Cc2ccccc2)c(=O)[nH]c1=O | . | . | . | 19.5* | 9.0 | -9.4
CCN(CC(=O)Nc1ccc2c(c1)OCCO2)C(=O)c1ccc(C(F)(F)F)cc1 | . | . | . | 3.9 | . | .
O=C(c1ccco1)N1CCN(C(=O)c2cccn3c(=O)c4c5c(sc4nc23)CCCC5)CC1 | . | . | . | -0.3 | . | .
COc1cc(/C=N/NC(=O)c2ccncc2)ccc1OC(C)=O | -1.2 | 13.9 | -3.5 | -0.4 | . | .
Cc1ccc(S(=O)(=O)NCCC(=O)N2CC(C)OC(C)C2)cc1 (centres undefined) | . | . | . | 21.7* | 1.0 | -8.2
O=C1C[C@@H](C(=O)Nc2ccc(Cl)cc2)[C@@H](c2ccccc2)O1 | . | . | . | -6.2 | . | .
Cc1cc(C)n2c(Nc3ccc4c(c3)OCCO4)c(-c3ccccn3)nc2n1 | . | . | . | 0.3 | . | .
COc1ccccc1NC(=S)NC(C)C(c1cccs1)N1CCOCC1 (centres undefined) | -1.6 | -1.1 | -2.1 | 25.1* | 8.3 | -11.5
Cc1ccc(-c2c[n+](Cc3cccc(Cl)c3)c3n2CCC3)cc1 | -1.2 | -14.2 | -1.5 | -2.4 | . | .
CC(NC(=O)Cc1ccccc1[N+](=O)[O-])c1ccccc1 (centres undefined) | -0.9 | -1.8 | -3.1 | 22.7* | -3.5 | -4.4
COc1ccc(NC(=O)c2ccc(-c3ccc([N+](=O)[O-])cc3)o2)cc1 | -1.4 | 2.2 | -2.6 | -6.1 | . | .
COCCNC(=O)C1(C)CCCN(Cc2cc(-c3ccccc3)nn2C)C1 (centres undefined) | . | . | . | 6.2 | . | .
CCOC(=O)N(O)c1ccc(C=Cc2ccccc2)cc1 | . | . | . | -53.8 | . | .
CC1COCC(C)N1S(=O)(=O)c1ccc2c(c1)CCN2C(=O)C1CCC1 (centres undefined) | . | . | . | 3.7 | . | .
